The text below walks through data of ChEMBL document CHEMBL1147721, “Identification of new diamine scaffolds with activity against Mycobacterium tuberculosis” (J Med Chem, 2006).

Usually MIC stands for the lowest concentration that inhibits growth of the organism. As usually defined, the IC50 is the concentration needed to halve the response being measured.

Molecules are shown by their SMILES. Converted amounts (≈) assume the structure as drawn. The source made the active and inactive calls. The calls are words filed in the database; no cut-off is given here.

Assay [1] relates to Mycobacterium tuberculosis. The assay can be described thus: Antimycobacterial activity against Mycobacterium tuberculosis by broth microdilution assay. It counts as functional. The procedure, abridged:
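MIC by broth microdilution against M. tuberculosis. Library mixtures were screened unpurified, and active wells were deconvoluted and re-tested as individual compounds. Purified compounds (≥95%) were tested from 10 mM methanol stocks. INH, rifampicin and EMB were controls.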

Assay [2] has as its system HepG2. The experiment in a line: Cytotoxicity against human HepG2 cell line by MTS assay. It counts as functional, cell-based. A general note: Tetrazolium dyes change colour on reduction, which living cells bring about.
Assay [3] relates to HepG2. The assay can be described thus: Selectivity index, IC50 for human HepG2 cell line/MIC for Mycobacterium tuberculosis. It counts as functional. The procedure, abridged: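 SI = IC50/MIC: HepG2 IC50 from the MTS assay divided by the M. tuberculosis MIC from broth microdilution.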
Assay [4] relates to Mycobacterium tuberculosis. The assay can be described thus: Antimycobacterial activity against recombinant Mycobacterium tuberculosis containing Rv0341 promoter by luciferase assay. It counts as functional. Further details: concentration or dose not given beside the values. The essentials: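 Recombinant M. tuberculosis carrying the Rv0341 promoter fused to firefly luciferase was treated and luminescence read. Activity is given as percent of EMB activity (EMB = 100%). In screening, luminescence above 1.5-fold the untreated background counted as active.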

The next assay has as its system Mus musculus. The assay can be described thus: Reduction in body weight of C3H mouse infected with 10^6 CFU of Mycobacterium tuberculosis H37Rv at 10 mg/kg, po after 20 days. It counts as functional. Also noted: scale not given: the % may be the effect or the level left. The procedure, abridged:
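Rapid-progression model: C3H mice infected iv with 10^6 CFU M. tuberculosis H37Rv. Oral gavage at 10 mg/kg daily (dose not optimised) started day 7 and ran 10 days. Body weight was monitored from day 0, 6 mice per group. Controls were uninfected, infected untreated, and INH 25 mg/kg.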

Assay [5] has as its system Mycobacterium tuberculosis. The assay can be described thus: Reduction in CFU in C57BL/6 mouse infected with 10^5 CFU of Mycobacterium tuberculosis H37Rv at 10 mg/kg after 20 days. It counts as functional. The essentials: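 Low-dose chronic TB mouse model with M. tuberculosis H37Rv. Treatment began 20 days after infection: 10 mg/kg daily by oral gavage, 5 days/week for four weeks. INH 25 mg/kg was the positive control. Organ CFU were compared with infected untreated mice.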

In assay [1], `C=C(C)[C@@H]1CC=C(CN2CCN(Cc3ccccc3)CC2)CC1` registered a minimum inhibitory concentration (MIC) of 3.13 µM (≈ 0.972 µg/mL). Moreover, in the assay on HepG2 [2], half-maximal inhibition (IC50) required 60 µM. Moreover, in the assay with HepG2 [3], the Selectivity index worked out at 19. For the same molecule, the result in assay [4] was inactive.
For `COc1ccccc1CN1CCN(C(c2ccccc2)c2ccc(Cl)cc2)CC1` (stereo not drawn), in that order: 6.25 µM (≈ 2.54 µg/mL), 65 µM, 10 and “inactive”.
Taken in the same sequence, the figures for `C1CCC2CC(N3CCCN(C4CCC5CCCCC5C4)CC3)CCC2C1` (mixture of isomers) were 1.56 µM, 54 µM, 35 and 127%.
`CC1(C)C2CC=C(CN3CCN(Cc4ccccc4)CC3)C1C2` (stereo not drawn) showed an MIC in assay [1] of 6.25 µM (≈ 1.94 µg/mL). This molecule showed a 50% inhibitory concentration (IC50) in the assay with HepG2 [2] of 64 µM. In the assay on HepG2 [3], this molecule yielded a Selectivity index of 10. Moreover, the result in assay [4] was inactive.
Taken in the same sequence, the figures for `Fc1ccccc1N1CCN(C2CCC3CCCCC3C2)CC1` (stereo not drawn) were 12.5 µM (≈ 3.96 µg/mL), 70 µM, 6 and 145%.
For `C=C(C)[C@@H]1CC=C(CN2CCCN(CC3=CC[C@@H](C(=C)C)CC3)CC2)CC1`, in that order: 6.25 µM (≈ 2.3 µg/mL), 81 µM, 13 and “inactive”.
For `C1CCCC(N2CCCN(C3CCCCCCC3)CC2)CCC1`, in that order: 1.56 µM (≈ 0.5 µg/mL), 74 µM, 47 and 81%.
The molecule `c1ccc(COc2ccc(CN3CCCN(Cc4ccc(OCc5ccccc5)cc4)CC3)cc2)cc1` gave a minimal inhibitory concentration (MIC) in assay [1] of 3.13 µM (≈ 1.54 µg/mL). The molecule further gave a half-inhibitory concentration (IC50) with HepG2 [2] of 56 µM. This molecule also displayed a Selectivity index with HepG2 [3] of 18. For the same molecule, the outcome in assay [4] was inactive.
With `C1CN(C2C3CC4CC(C3)CC2C4)CCN(C2C3CC4CC(C3)CC2C4)C1` (stereo not drawn), inhibition of growth in assay [1] (MIC) required 1.56 µM (≈ 0.575 µg/mL). In the assay with HepG2 [3], the Selectivity index is recorded as 84.6. Also, the Activity in the assay with Mus musculus stood at 12%; in assay [4], 126%. Further, the Log10 cfu in assay [5] is 0.7.
`COc1ccccc1CN1CCCN(Cc2ccccc2OC)CC1` registered an MIC in assay [1] of 6.25 µM (≈ 2.13 µg/mL). In addition, in the assay on HepG2 [3], the Selectivity index amounted to 17. In addition, the Activity in assay [4] was 138%.
`Fc1ccc(N2CCN(C3CCC4CCCCC4C3)CC2)cc1` (stereo not drawn) gave an MIC in assay [1] of 12.5 µM (≈ 3.96 µg/mL). In addition, the IC50 with HepG2 [2] was 86 µM. In the assay with HepG2 [3], the Selectivity index came out at 7. The Activity in assay [4] came out at 157%.
With `CCOc1ccccc1CN1CCCN(Cc2ccccc2OCC)CC1`, the minimal inhibitory concentration (MIC) in assay [1] was determined as 1.56 µM (≈ 0.575 µg/mL). In the assay with HepG2 [2], this molecule had an IC50 of 71 µM. The same molecule displayed a Selectivity index in the assay on HepG2 [3] of 46. The Activity was 21% with Mus musculus and 70% in assay [4].
The molecule `NNC(=O)c1ccncc1` [ISONIAZID] came in with a Log10 cfu in assay [5] of 3.5.
For the molecule `c1ccc(COc2ccc(CN3CCN(Cc4ccccc4)CC3)cc2)cc1`, the minimal inhibitory concentration (MIC) in assay [1] turned out to be 6.25 µM (≈ 2.33 µg/mL). In addition, the midpoint of inhibition in the assay with HepG2 [2], the IC50, lay at 54 µM. In addition, the Selectivity index in the assay with HepG2 [3] is on record as 9. In the assay on Mus musculus, this molecule registered an Activity of 12%. Further, in assay [4], the outcome was inactive. Moreover, the Log10 cfu in assay [5] worked out at 1.
Molecule `CC1(C)C2CC=C(CN3CCCN(CC4=CCC5CC4C5(C)C)CC3)C1C2` showed an MIC in assay [1] of 3.13 µM (≈ 1.15 µg/mL). The Selectivity index with HepG2 [3] was 35. For the same molecule, the Activity in assay [4] was 113%.
`Clc1ccc(C(c2ccccc2)N2CCN(C3CCC4CCCCC4C3)CC2)cc1` (stereo not drawn) had a minimum inhibitory concentration (MIC) in assay [1] of 6.25 µM (≈ 2.64 µg/mL). The molecule further returned an IC50 in the assay on HepG2 [2] of 47 µM. In addition, the Selectivity index with HepG2 [3] came to 8. In addition, the result in assay [4] was inactive.
